Assay outcomes as filed in PubChem BioAssay.
A selection: hits, their analogues and other compounds. The true share with any hit is near 2.9%.
SENP8 block-1 = blocks human SENP8 cleavage of Nedd8 substrate. Q96LD8. hit rate 0.64% among 360,000. inhibition, % at 20 µM. recombinant SENP8, Nedd8 substrate fluorescence; in the data active means inhibition mostly above about 40%, no sharp cut-off; inactive means mostly below about 27%
SENP1 inh = blocks the human SENP1 SUMO protease catalytic domain | inhibition, % at 10 µM | hit rate 0.21% among 360,000 | Q9P0U3 | recombinant SENP1 catalytic domain, CyPet-SUMO1-YPet FRET cleavage;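 active means inhibition at least 30% at 10 µM, raw YFP signal under a set limit, fluorescence ratio 0.5 to 1.5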;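 further: 0% = enzyme with DMSO and 100% = no enzyme wells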
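Material – human SENP1 catalytic domain · Input – SENP1 enzyme, 20 pM final · Compound dosing – single concentration of 10 µM compound, 0.5% DMSO final · Timing – enzyme reaction for 50 min at room temperature, dark · Measured by – FRET fluorescence in CFP and YFP emission channels · Control set – no-enzyme wells low, DMSO-plus-enzyme wells high control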
Apaf-1 inh = human Apaf-1 inhibition | O14727 | reconstituted apoptosome caspase-3 activity, DEVD-Rh110 fluorescence | inhibition, % at 20 µM | hit rate 0.71% among 330,000 | AID 489030; active means inhibition of at least 40% at 20 µM;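 further: plate controls were DMSO wells for no effect and DEVD-CHO caspase inhibitor wells for full effect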
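Material: cell-free apoptosome with Apaf-1, procaspase-3 and caspase-9; Buffer or medium: Hepes pH 7.5 with detergent and BSA; Reagent: cytochrome c trigger plus (Z-DEVD)2-Rh110 caspase-3 substrate; Times: compound with Apaf-1, dATP, procaspase-3 30 min, then 50 min reaction, room temperature; Technique: Rh110 fluorescence intensity.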
SENP7 block = inhibitors of human SENP7 protease. Q9BQF6. recombinant SENP7, Z-RLRGG-aminoluciferin luminescence, 40 min. inhibition, % at 5 µM. hit rate 1.5% among 330,000;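 active means inhibition above about 50% at the single test dose, limit read from the data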;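 further: plate controls were DMSO with enzyme for no effect and no enzyme buffer wells for full effect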
SENP6 inh = inhibitors of human SENP6 protease; Recombinant SENP6 catalytic domain, aminoluciferin luminescence; inhibition, % at 10 µM; hit rate 1.8% among 330,000; AID 2599;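 active means inhibition above about 50% at the single tested dose, limit read from the data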;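 further: plate controls were DMSO wells with enzyme for no effect and DMSO wells lacking enzyme for full effect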
Target sequence (Q9GZR1 628-1112 limits assumed): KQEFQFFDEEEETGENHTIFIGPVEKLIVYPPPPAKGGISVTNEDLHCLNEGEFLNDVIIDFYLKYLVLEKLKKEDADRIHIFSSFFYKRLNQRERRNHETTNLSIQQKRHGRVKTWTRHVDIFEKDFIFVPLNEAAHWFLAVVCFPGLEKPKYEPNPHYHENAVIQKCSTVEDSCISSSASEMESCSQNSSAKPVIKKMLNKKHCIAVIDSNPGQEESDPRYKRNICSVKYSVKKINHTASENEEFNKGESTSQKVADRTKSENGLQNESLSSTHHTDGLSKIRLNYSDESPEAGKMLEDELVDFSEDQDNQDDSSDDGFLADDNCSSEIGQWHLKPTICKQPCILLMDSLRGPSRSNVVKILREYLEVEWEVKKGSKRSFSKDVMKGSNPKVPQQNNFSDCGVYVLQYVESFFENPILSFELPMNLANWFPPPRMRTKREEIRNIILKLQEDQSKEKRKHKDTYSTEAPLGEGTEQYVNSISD
SENP8 block-2 = blocks the human protease SENP8; purified SENP8, Z-RLRGG-aminoluciferin cleavage, luminescence; AID 2540; hit rate 1.2% among 330,000; Q96LD8; inhibition, % at 10 µM; in the data active means inhibition above about 50%
Active calls of the source: *; . = no result shown.

SMILES	SENP8 block-1	SENP1 inh	Apaf-1 inh	SENP7 block	SENP6 inh	SENP8 block-2
CC(=O)Nc1ccc(CN2C(=O)C(Cc3ccccc3)ON=C2c2ncccc2C)cc1 (centres undefined)	6	-3	.	.	.	.
NS(=O)(=O)c1ccc(N=Nc2ccc(=O)[nH]c2O)cc1	64*	-9	.	.	.	.
CCCN1C(=O)/C(=C/c2ccco2)SC1=Nc1ccc(OC)cc1	48*	3	7	3	-21	0
CCc1ccc(Nc2nnc(SCC(=O)NCCN3C(=O)CSC3=O)s2)cc1	1	2	6	43	52*	23
Cc1ccc(NC(=O)Nc2cccc(Cl)c2)c(C(=O)O)c1	-367	3	-11	69*	45	73*
CC(C)n1cnc2cc(NCc3nc4ccccc4n3C)ccc21	-10	-14	6	47	62*	25
O=C(c1ccco1)C(O)c1ccco1 (centres undefined)	27	3	-2	6	0	2
Nc1c(-c2ccc(Cl)cc2)cnn1-c1cc(C(F)(F)F)cc(C(F)(F)F)c1	-1	1	2	1	-9	1
COC(=O)c1ccc(/C=C/C(=O)OCC(=O)Nc2cc(C)on2)cc1	0	2	3	9	-4	0
CN(C)c1ccc(NC2=C(Cl)C(=O)c3ccccc3C2=O)cc1	43*	1	43*	3	38	9
CC(=O)[C@@H]1[C@@H]2C(=O)N(C3CCCCC3)C(=O)[C@@H]2C2c3ccccc3C=CN21 (some centres undefined)	.	.	84*	30	55*	28
Clc1ccc(Nc2nc(-c3ccncc3)cs2)cc1	-17	-2	-7	7	5	-7
COc1cc([N+](=O)[O-])cc(/C=N/NC(=O)C(O)(c2ccccc2)c2ccccc2)c1O	50*	-7	-4	-5	-8	-1
COC(=O)CCC(=O)OC1(C)C(=O)C2=CN(CC(C)C)C(c3ccc(OC)cc3)=CC2=C(Br)C1=O (centres undefined)	.	.	52*	0	34	10
O=C(Nc1ccc(F)cc1)c1cc(-c2ccccc2)no1	4	-3	-11	3	-6	0
COc1ccccc1C=NNC(=O)NN=Cc1ccccc1OC	11	3	.	.	.	.
O=C(Nc1n[nH]c(=S)s1)c1ccc2ccccc2c1	-17	2	4	63*	91*	82*
CSC1=NC=C(C#N)C2=NC(c3c(Cl)cccc3Cl)NN12 (centres undefined)	52*	0	.	.	.	.
CC(=O)[C@H]1[C@@H]2C(=O)N(c3cccc(Cl)c3)C(=O)[C@@H]2[C@H]2c3ccccc3C=CN21	-198	-18	73*	34	53*	27
O=C(O)CCC1c2cc3c4cc2OC2Oc5cc6c(cc51)C(CCC(=O)O)c1cc5c7cc1OC(O6)c1cc6cc(c1)Oc1cc(cc(C(=O)O)c1)Oc1cc8cc(c1)C(Oc1cc(c(cc1C5CCC(=O)O)C3CCC(=O)O)OC(O4)c1cc(cc(c1)Oc1cc(cc(C(=O)O)c1)O8)Oc1cc(cc(C(=O)O)c1)Oc1cc(cc2c1)Oc1cc(cc(C(=O)O)c1)O6)O7 (centres undefined)	.	.	99*	-7	-366	9
O=C(CCSc1ccc(F)cc1)NNC(=O)c1ccc([N+](=O)[O-])cc1	8	1	3	-6	20	-14
Cc1ccc(CC(=O)NNC(=O)c2ccncc2)cc1C	5	0	0	2	-10	1
C/C(=N\NC(=O)c1ccc(O)cc1)c1cccc(NC(=O)c2ccccc2C)c1	7	-1	11	0	2	8
COc1cc2c(cc1OC)C(c1ccc(-c3ccc(Cl)c(Cl)c3)o1)=NCC2	-75	-12	41*	19	1	-1
O=C(N/N=C\c1cc(Cl)ccc1O)c1ccc(S(=O)(=O)N2CCCCC2)cc1	9	51*	-14	7	9	1
SMILES	SENP8 block-1	SENP1 inh	Apaf-1 inh	SENP7 block	SENP6 inh	SENP8 block-2
Cn1c2ccccc2c2nnc(N/N=C/c3ccc(O)cc3)nc21	23	3	-32	4	-5	9
O=C(N/N=C/c1c[nH]c2ccccc12)c1sc2ccccc2c1Cl	9	27	19	36	65*	52*
Cc1nn(C)c2c1NC(=O)CS2	11	-1	.	.	.	.
Cc1cc(C)c2c3c(c(-c4ccccc4)n2n1)c(=O)n(C)c(=O)n3C	22	7	.	.	.	.
O=C(Nc1ccc2nc(-c3cccs3)[nH]c2c1)c1cccs1	-424	-4	2	6	-3	-2
Clc1ccc(-c2cnc3ccccc3n2)cc1	-4	1	5	92*	90*	85*
